Paper PMC12443483 (Journal of the American Chemical Society, 2025)
“And” between values parts separate entries of the source, which are not always exact repeats. Equal entries are not always repeated.

Columns and labels:
[1] = Viscosity sensitivity: fluorescence in ethylene glycol/glycerol mixtures; assay type: physicochemical; settings: EG/G mixtures 16 to 851 cP; for Viscosity sensitivity χ2: second-order polynomial regression, 25 μM probe
Procedure, shortened: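 Fluorescence was measured in ethylene glycol/glycerol mixtures spanning 16–851 cP; the two solvents were chosen for closely matched dielectric constants, to minimise polarity effects. χ2 was derived from second-order polynomial regression of intensity against viscosity.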

[2] = Photophysical characterization by absorption and fluorescence spectroscopy; assay type: physicochemical; settings: for Absorbance λabs (maximum absorption wavelength) / Emission λem (maximum emission wavelength) / ε (molar absorption coefficient at maximum absorption wavelength): 25 μM probe in CH3CN/PBS pH 7.4; for Stokes Shift: difference between λabs and λem, CH3CN/PBS pH 7.4
Procedure, shortened: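 Probe at 25 μM final in CH3CN/PBS (50:50 v/v), pH 7.4. Absorption and emission spectra were recorded, with excitation at each probe's absorption maximum. ε was taken at the absorption maximum, and Stokes shift as the absorption–emission maximum difference. Quantum yield (error limit ±5) was measured in this mixture and also in CH3CN.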

[3] = Polarity sensitivity: emission across solvents with varying dielectric constants; assay type: physicochemical; settings: for Polarity sensitivity: λem versus solvent dielectric constant; for Emission wavelength range (solvatochromism): depending on solvent polarity
[4] = Temperature dependence of fluorescence in methanol/glycerol mixtures; assay type: physicochemical
Procedure, shortened: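 Fluorescence of 25 μM probe was measured in methanol/glycerol mixtures of varying viscosity at 25 and 42 °C. Fluorescence fold change was plotted against viscosity.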

αS fibrils [5] = biological target: T1, αS fibrils (Homo sapiens, UniProt P37840); assay: Turn-on fluorescence upon binding to αS fibrils; settings: for Brightness increase upon binding to αS fibrils / Emission wavelength upon binding to αS fibrils: 10 μM probe, 50 μM αS fibrils; for Fluorescence lifetime (τ) upon binding to αS fibrils: bound to αS fibrils
Procedure, shortened: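 Emission spectra of 10 μM probe were recorded with 50 μM αS monomer or fibrils. Samples were also photographed under a 365 nm hand-held UV lamp.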

PDD-derived AFs = PDD-derived AFs (Homo sapiens, UniProt P37840); assay: Fluorescence with amplified fibrils; assay type: binding; settings: 1 μM probe, 1 μM AFs, average of three PDD patients
Procedure, shortened: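 Probe (1 μM) was mixed with amplified fibrils (1 μM) or brain lysates from three PDD patients, and the averages are shown. Ex/Em was set per probe: 463/580 or 484/620 nm, with ThT reference at 450/482 nm. Fold change is after subtracting free probe fluorescence in PBS. Error bars are SD of 3 measurements.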

αS fibrils [6] = biological target: T1, αS fibrils; assay: Binding affinity; settings: for Kd: read-out: Dissociation constant (Kd), probe 10 nM–10 μM with 100 μM αS fibrils
αS fibrils [7] = biological target: T1, αS fibrils; assay: Competition binding studies with ThT, Ex6 and BF2846 on αS fibrils; settings: for Competition with ThT: some ThT emission remained at saturating concentrations
tau fibrils = assay: Amyloid selectivity: turn-on with αS fibrils relative to tau fibrils; assay type: binding; settings: 1 μM probe
αS = αS (Homo sapiens, UniProt P37840); assay: Monitoring αS aggregation over prolonged agitation; assay type: biochemical; settings: PBS buffer, 37 °C; for Detection of early αS aggregation species (misfolding, oligomers/protofibrils): 0–40 hours
αS/pLK condensates = assay: CLSM staining of αS/pLK LLPS condensates relative to αS fibrils; settings: αS 100 μM / pLK 0.25 mg/mL, LLPS buffer
Procedure, shortened: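 Condensates of αS (100 μM) and poly-L-lysine (0.25 mg/mL), doped with 5% Acd-labelled αS (position 94) and 5% FITC-poly-L-lysine, stained and imaged by confocal microscopy. Channels: Acd 430–480 nm (Ex 405 nm); FITC 500–540 nm; probe Ex 561 nm, Em 570–620 or 630–680 nm. Probe intensity in condensates was divided by that with αS fibrils. Buffer: HEPES/NaCl/TCEP pH 7.4 with 15% PEG-8000, room temperature. SD of >3 measurements.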

αS/Tau0N4R condensates = assay: CLSM staining of αS/tau condensates relative to αS fibrils; settings: 80 μM αS / 40 μM tau, LLPS buffer
Aβ1–42 fibrils = assay: Amyloid selectivity: turn-on with αS fibrils relative to Aβ1–42 fibrils; assay type: binding; settings: 1 μM probe
αS monomer = αS monomer (Homo sapiens, UniProt P37840); assay: Fluorescence with TMAO-induced αS misfolding/oligomers; assay type: biochemical
Procedure, shortened: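 Monomeric αS (50 μM) was exposed to trimethylamine N-oxide at 2, 4 or 6 M to induce misfolding or oligomers, then probe fluorescence was read. Fold change is relative to free probe in Tris buffer containing the same TMAO concentration.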

αS fibrils [8] = biological target: T1, αS fibrils; assay: Concentration-dependent binding λem and local dielectric constant on αS fibrils; settings: for Dielectric constant of local environment of probe bound to αS fibrils: calculated from fits of λem in solvents, 581 nm for 3c, 617 nm for 4a
Tau0N4R condensates [9] = assay: CLSM staining of Tau0N4R condensates with and without αS; settings: 40 μM Tau0N4R with or without 80 μM αS
Procedure, shortened: (§1)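 Confocal imaging of 40 μM Tau0N4R condensates, with or without 80 μM αS, doped with 5% AF488-labelled Tau0N4R. Buffer: 20 mM HEPES, 150 mM NaCl, 1 mM TCEP, pH 7.4, 15% PEG-8000, room temperature. Probe read at Ex 561 nm, Em 630–680 nm; AF488-tau at Ex 488 nm, Em 500–540 nm. Error bars are SD of >3 measurements.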

Tau0N4R condensates [10] = biological target: Tau0N4R condensates (Homo sapiens, UniProt P10636); assay: as above; settings: 40 μM Tau0N4R without αS, 630–680 nm channel
Procedure, shortened: as §1

[11] = 2 M TMAO, 50 μM αS monomer, 10 μM probe
[12] = 4 M TMAO, 50 μM αS monomer, 10 μM probe
[13] = 6 M TMAO, 50 μM αS monomer, 10 μM probe

Tau0N4R condensates (Homo sapiens, UniProt P10636), sequence (P10636 2-383 isoform P10636-6): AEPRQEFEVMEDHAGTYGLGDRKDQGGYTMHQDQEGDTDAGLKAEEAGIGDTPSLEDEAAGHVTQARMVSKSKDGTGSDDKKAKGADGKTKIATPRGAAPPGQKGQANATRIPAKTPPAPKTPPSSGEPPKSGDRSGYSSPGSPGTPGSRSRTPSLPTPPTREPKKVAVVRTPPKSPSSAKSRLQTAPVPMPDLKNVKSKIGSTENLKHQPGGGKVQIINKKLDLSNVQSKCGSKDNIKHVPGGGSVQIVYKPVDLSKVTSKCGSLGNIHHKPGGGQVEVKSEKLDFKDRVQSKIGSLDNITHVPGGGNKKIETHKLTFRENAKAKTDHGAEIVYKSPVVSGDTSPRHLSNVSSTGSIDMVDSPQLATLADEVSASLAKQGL

Row | Structure (SMILES) | Fluorescence intensity change with viscosity [1] | Viscosity sensitivity χ2 [1] | Absorbance λabs (maximum absorption wavelength) [2] | Emission λem (maximum emission wavelength) [2] | ε (molar absorption coefficient at maximum absorption wavelength) [2] | Fluorescence QY ([2]; CH3CN/PBS pH 7.4, 25 μM) | Stokes Shift [2] | Fluorescence QY ([2]; in CH3CN) | Polarity sensitivity [3] | Fluorescence change between 25 °C and 42 °C [4] | Emission wavelength range (solvatochromism) [3] | Brightness increase upon binding to αS fibrils (αS fibrils [5]) | Emission wavelength upon binding to αS fibrils (αS fibrils [5]) | Fluorescence lifetime (τ) upon binding to αS fibrils (αS fibrils [5]) | Fluorescence with PDD-derived AFs compared to unamplified lysate (PDD-derived AFs) | Kd (αS fibrils [6]) | Displacement of probe fluorescence by BF2846 (Site B binder) (αS fibrils [7]) | Displacement of probe fluorescence by Ex6 (Site A binder) (αS fibrils [7]) | Staining efficiency: probe intensity ratio αS/pLK condensates to αS fibrils (αS/pLK condensates) | Staining: probe intensity ratio αS/Tau condensates to αS fibrils (αS/Tau0N4R condensates) | other results
1 | Cc1c(C)n2c(/C=C/c3ccc(N(C)C)cc3)c(C)c(=O)n2c1=O [3c] | 3.82 fold | 0.6 ×10^−3 | 418 nm | 604 nm | 30400 M⁻¹ cm⁻¹ | 0.5% | 186 nm | 7.3 ± 0.3% and 7.3% | 32.1 | 2.48 fold |  | 476 fold | 580 nm | 2.27 ns | 2.4 fold | 1450 ± 430 nM | partially displaced | not displaced | 0.68 fold | 0.37 fold | Competition with ThT (αS fibrils [7]): competed with the promiscuous binder ThT; Turn-on for αS fibrils relative to tau fibrils (tau fibrils): 2.8 fold; Detection of early αS aggregation species (misfolding, oligomers/protofibrils) (αS): unable to detect changes within 20 h; Turn-on for αS fibrils relative to Aβ1–42 fibrils (Aβ1–42 fibrils): 5.2 fold; λem with αS/TMAO (αS monomer; 4 M TMAO): 566 nm; λem with αS/TMAO (αS monomer; 6 M TMAO): 560 nm; λem as probe concentration increased (αS fibrils [8]; bound to αS fibrils): 575 to 581 nm; λem shift as concentration increased (αS fibrils [8]; bound to αS fibrils): 6 nm; Dielectric constant of local environment of probe bound to αS fibrils (αS fibrils [8]): 35.9
2 | Cc1c(C)n2c(/C=C/C=C/c3ccc(N(C)C)cc3)c(C)c(=O)n2c1=O [4a] | around 3 fold |  | 436 nm | 640 nm | 36700 M⁻¹ cm⁻¹ | 0.6% | 204 nm | 13.5% | ~ 31.5 |  | 486–640 nm | 383 fold | 620 nm | 1.27 ns | 2.6 fold | 420 ± 250 nM | not affected | not affected | 1.11 fold | 1.12 fold | Affinity relative to 3c (αS fibrils [6]; Kd ratio 3c/4a): 3.5 times; Competition with ThT (αS fibrils [7]): competed with the promiscuous binder ThT; Turn-on for αS fibrils relative to tau fibrils (tau fibrils): 11 fold; Increase in fluorescence intensity within 20 hours of αS aggregation (αS; agitation): 15 fold; λem shift ([3]; across solvents with dielectric constants from 2.38 to 8.93): 64 nm; Fluorescence in αS-containing tau condensates compared to tau-only condensates (Tau0N4R condensates [9]): 3.8 fold; Staining of tau-only condensates (Tau0N4R condensates [10]): minimal staining; Turn-on for αS fibrils relative to Aβ1–42 fibrils (Aβ1–42 fibrils): 15 fold; λem with αS/TMAO (αS monomer; 2 M TMAO): 604 nm; Sensitivity (turn-on) relative to 3c (αS monomer; [11]): 2.2 fold; Sensitivity (turn-on) relative to ThT (αS monomer; [11]): 3.1 fold; λem with αS/TMAO (αS monomer; 4 M TMAO): 606 nm; Sensitivity (turn-on) relative to 3c (αS monomer; [12]): 2.9 fold; Sensitivity (turn-on) relative to ThT (αS monomer; [12]): 5.2 fold; λem with αS/TMAO (αS monomer; 6 M TMAO): 601 nm; Turn-on relative to 2a (so in the source) (αS monomer; [13]): 1.2 fold; Turn-on relative to ThT (αS monomer; [13]): 1.5 fold; λem as probe concentration increased (αS fibrils [8]; bound to αS fibrils): 617 to 618 nm; Dielectric constant of local environment of probe bound to αS fibrils (αS fibrils [8]): 27.6
3 | Cc1ccc2c(c1)sc(-c1ccc(N(C)C)cc1)[n+]2C [ThT, Thioflavin-T, reference compound] |  |  |  |  |  |  |  |  |  |  |  |  |  |  | failed to distinguish AFs from lysate |  |  |  | 0.15 fold | 0.34 fold | Detection of early αS aggregation species (misfolding, oligomers/protofibrils) (αS): only tracking mature fibrils

Further lines, with some results ahead:

Row | Fluorescence intensity change with viscosity [1] | Viscosity sensitivity χ2 [1] | Absorbance λabs (maximum absorption wavelength) [2] | Emission λem (maximum emission wavelength) [2] | ε (molar absorption coefficient at maximum absorption wavelength) [2] | Fluorescence QY ([2]; CH3CN/PBS pH 7.4, 25 μM) | Stokes Shift [2] | Fluorescence QY ([2]; in CH3CN) | Polarity sensitivity [3] | Fluorescence change between 25 °C and 42 °C [4] | Emission wavelength range (solvatochromism) [3] | Brightness increase upon binding to αS fibrils (αS fibrils [5]) | Emission wavelength upon binding to αS fibrils (αS fibrils [5]) | Fluorescence lifetime (τ) upon binding to αS fibrils (αS fibrils [5]) | Fluorescence with PDD-derived AFs compared to unamplified lysate (PDD-derived AFs) | Kd (αS fibrils [6]) | Displacement of probe fluorescence by BF2846 (Site B binder) (αS fibrils [7]) | Displacement of probe fluorescence by Ex6 (Site A binder) (αS fibrils [7]) | Structure (SMILES) | Staining efficiency: probe intensity ratio αS/pLK condensates to αS fibrils (αS/pLK condensates) | Staining: probe intensity ratio αS/Tau condensates to αS fibrils (αS/Tau0N4R condensates) | other results
4 | 5.4 fold | 1.0 ×10^−3 | 385 nm | 583 nm | 30800 M⁻¹ cm⁻¹ | 0.7% | 198 nm | 1.5% | 26.7 | 2.14 fold |  |  |  |  |  |  |  |  | Cc1c(C)n2c(/C=C/c3ccc(N)cc3)c(C)c(=O)n2c1=O [3a] |  |  | 
5 | 4.68 fold | 0.7 ×10^−3 | 399 nm | 591 nm | 26400 M⁻¹ cm⁻¹ | 0.5% | 192 nm | 2.0% | 30.7 |  | 486–640 nm |  |  |  |  |  |  |  | CNc1ccc(/C=C/c2c(C)c(=O)n3c(=O)c(C)c(C)n23)cc1 [3b] |  |  | 
